# Source: PubChem
# Most compounds without a hit are left out; they make up all but 3.5% or so of the library.
# MrgX1 allo act = allosterically activates human MrgX1 receptor signaling. Q96LB2. MrgX1-HEK293, Fluo-4 calcium flux, FDSS; active compounds read high. B-score at 10 µM. actives 0.63% (n = 310,000). AID 588675;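 active = plate-corrected calcium response at least 3 library SD above typical, normal starting fluorescence, not activating the receptor alone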;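 also: compound read alongside a low EC10 to EC30 dose of BAM8-22 agonist; peak minus trough fluorescence over baseline measured at the second addition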
# Target sequence (Q96LB2 whole entry, looked up): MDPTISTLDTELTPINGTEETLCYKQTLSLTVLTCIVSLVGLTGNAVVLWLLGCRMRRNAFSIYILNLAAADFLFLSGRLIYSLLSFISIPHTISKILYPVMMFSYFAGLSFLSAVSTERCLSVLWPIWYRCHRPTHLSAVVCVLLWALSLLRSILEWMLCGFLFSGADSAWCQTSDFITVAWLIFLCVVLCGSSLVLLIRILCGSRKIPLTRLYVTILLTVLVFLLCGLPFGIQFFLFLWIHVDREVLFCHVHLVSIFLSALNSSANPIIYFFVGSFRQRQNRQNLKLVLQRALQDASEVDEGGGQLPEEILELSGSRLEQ
# MrgX1 antag = human MrgX1 receptor antagonism, primary screen | Q96LB2 | MRGX1-HEK293 calcium flux, Fluo-4, BAM8-22 antagonism; active compounds read low | B-score at 10 µM | actives 1.3% (n = 310,000) | AID 588676;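 active = calcium-response B-score plate-corrected more than 3 library SD below zero, starting fluorescence within 5 deviations, no agonist response on first addition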;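 also: peak minus trough fluorescence over baseline after final BAM8-22 challenge near maximal dose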
# MrgX1 agonist = activates human MrgX1 receptor signaling | Q96LB2 | MrgX1-HEK293 cells, Fluo-4 calcium fluorescence, agonist mode; active compounds read high | AID 588627 | B-score at 10 µM | actives 0.44% (n = 310,000);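 active = calcium response B-score plate-corrected fluorescence ratio at least 3 library SD, with starting fluorescence B-score inside 5 SD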
#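 times = overnight plating, then 30 min 37 °C plus 30 min room-temperature dye loading | assay system = stable human MrgX1 HEK293 cell line | input = fifteen thousand cells per well | signal = kinetic calcium dye fluorescence, Fluo-4 NW | dosing = compound delivered in addition one of three | read-out = B-scored fluorescence response ratio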
# RGS4 act = RGS4 potentiation or activation. HEK293 M3R/inducible RGS4, carbachol calcium flux Fluo4; active compounds read low. B-score at 10 µM. actives 0.92% (n = 310,000);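 active = B-score of the integrated calcium signal more than 4 SD below the library mean, with starting fluorescence not abnormally high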;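 also: negative B-score means reduced calcium response which marks RGS4 activation or potentiation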
#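 Also added: carbachol at ECmax as muscarinic agonist stimulus; Assay system: HEK293 cells with stable M3R and inducible RGS4; Timing: overnight RGS4 induction, 30 min dye load 37 °C, 20 min compound RT; Measured by: Fluo4-AM (2 µM) calcium-flux fluorescence, kinetic read.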
# RGS4 block = human RGS4 inhibition | P49798 | AID 463165 | actives 0.45% (n = 310,000) | B-score at 10 µM | HEK293 M3R/RGS4 inducible, Fluo-4 calcium flux; active compounds read high; triggered by carbachol at its EC20;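 active = B-score, a plate-corrected calcium signal, over three deviations above library mean, with baseline fluorescence within five deviations of library mean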;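 also: RGS4 expression induced by doxycycline in cells with stable M3 receptor; B-score is computed from the integrated fluorescence ratio over baseline after carbachol; higher B-score means a larger calcium signal and so more RGS4 inhibition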
# Target sequence (P49798 whole entry, looked up): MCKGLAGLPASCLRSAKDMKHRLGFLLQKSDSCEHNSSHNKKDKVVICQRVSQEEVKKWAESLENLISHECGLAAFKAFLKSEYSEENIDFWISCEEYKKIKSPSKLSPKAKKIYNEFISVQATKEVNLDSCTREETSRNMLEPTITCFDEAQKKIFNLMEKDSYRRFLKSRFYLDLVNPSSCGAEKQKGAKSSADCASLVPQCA
# RGS4 block valid = RGS4 inhibitor validation; shares compounds with RGS4 block; HEK293 M3R/RGS4, carbachol calcium Fluo-4 fluorescence; carbachol added at its EC20; 0 = buffer wells, 100 = carbachol control; calcium response, % at 10 µM; actives 65% (n = 1,700);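 active = duplicate-averaged calcium response above the buffer-only control mean plus 5 SD of those controls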;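 also: integrated fluorescence ratio F max minus min over baseline F0; higher response in RGS4-induced cells means RGS4 inhibition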
# RGS4 uninduced = counter-screen for RGS4 inhibitors: effect in non-induced cells; activity (percent), % at 10 µM; actives 20% (n = 1,900); AID 493000; shares compounds with RGS4 block; HEK293 M3R non-induced, carbachol calcium Fluo-4; submaximal (EC20) carbachol stimulus; buffer wells 0%, carbachol control wells 100%; call rule not given here;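 also: RGS4 induction absent so cells express M3R without RGS4; higher means more calcium signal and flags a non-specific hit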
# RGS4 inh ctr2 = second counter-screen for RGS4 inhibitors: non-induced cells without carbachol. shares compounds with RGS4 block. HEK293 M3R/RGS4 non-induced, Fluo-4 calcium, no carbachol; normalised: buffer wells 0%, carbachol wells 100%. actives 22% (n = 1,900). calcium response (agonist-mode artifact), % at 10 µM. AID 493001;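 active = duplicate-averaged calcium rise in uninduced cells above buffer wells' mean plus 5 SD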
# The depositor's hits bear a star; i = inactive; nt = no result given.
SMILES,MrgX1 allo act,MrgX1 antag,MrgX1 agonist,RGS4 act,RGS4 block,RGS4 block valid,RGS4 uninduced,RGS4 inh ctr2
CCCc1nc2ccc(N)cc2c(=O)n1Cc1ccccc1Cl,i,i,i,i,i,nt,nt,nt
COCCN(CC(=O)NC1CCCCC1)C(=O)CCCC(=O)Nc1ccccn1,i,i,i,i,i,nt,nt,nt
Cc1ccc(CN2CCN(/N=C/c3ccc(Cl)c([N+](=O)[O-])c3)CC2)cc1,i,i,i,i,i,nt,nt,nt
CC(=C/c1ccccc1)/C=N/NC(=O)c1ccc2nc[nH]c2c1,i,i,i,i,i,nt,nt,nt
COc1ccc2c(c1)C(=NNc1ccc(C(=O)O)cc1)c1cc(OC)ccc1-2,i,i,i,i,6.7*,22%*,i,i
FC(F)(F)c1cccc(CN2CCC(c3cc(-c4cccs4)n[nH]3)CC2)c1,i,i,i,i,i,nt,nt,nt
Cc1ccc(-n2ccc(=O)c(C(=O)Nc3ccc(S(=O)(=O)Nc4onc(C)c4C)cc3)n2)cc1,i,i,i,i,i,nt,i,i
CC(C)c1ccc(OCC(=O)NC2CC(C)(C)NC(C)(C)C2)c(Br)c1,i,i,i,i,i,nt,nt,nt
CCOc1ccc(-c2c(C(=O)N/N=C/c3cccnc3)nnn2-c2nonc2N)cc1,i,i,i,i,i,nt,nt,nt
Cn1c(=O)c2c(O)c([N+](=O)[O-])c(=O)n(C)c2n(C)c1=O,i,i,i,i,i,nt,nt,nt
O=C1C2C3C=CC(C4CC34)C2C(=O)N1Cc1ccco1 (stereo not given),i,i,i,i,i,nt,nt,nt
CCN(c1ccccc1)S(=O)(=O)c1ccc(Cl)c(NC(=O)CN2C(=O)NC3(CCCC3)C2=O)c1,i,i,i,i,i,nt,nt,nt
O=C1CCCC(O)=C1C(C#Cc1ccccc1)C1=C(O)CCCC1=O,i,i,27*,i,6.7*,50%*,i,11%*
O=c1[nH]c(-c2ccccc2Cl)nc2c1sc(=S)n2-c1ccccc1,nt,nt,nt,i,5.1*,12%*,i,i
CC(C)c1nnc(NC(=O)c2sc3ccccc3c2Cl)s1,i,i,i,i,4.8*,i,i,i
Cc1ccc(S(=O)(=O)N2CCCOC2CNC(=O)C(=O)NC2CCCC2)cc1 (stereo not given),i,i,i,i,i,i,i,i
O=C(NCCN1CCCOC1=O)C(=O)NCCN1CCCOC1=O,i,i,i,i,i,nt,nt,nt
NC(=O)COC(=O)c1c2c(nc3ccccc13)CCCCC2,i,i,i,i,i,nt,nt,nt
CCOC(=O)C1=C(CS(=O)(=O)c2ccc(Cl)cc2)NC(=O)NC1c1ccc(O)c(OC)c1 (stereo not given),i,i,i,i,i,nt,nt,nt
CCOC(=O)N1CCC(N2C(=O)c3ccccc3C2Nc2ccc(S(=O)(=O)N3CCOCC3)cc2)CC1 (stereo not given),i,i,i,i,i,nt,nt,nt
COc1ccccc1N(CC(=O)NCc1ccc(F)cc1)C(=O)CCC(=O)Nc1nccs1,i,i,i,i,i,nt,nt,nt
Cc1ccc(CN(C(=O)COc2cccc(C)c2C)C2CCS(=O)(=O)C2)o1 (stereo not given),i,i,i,i,i,nt,nt,nt
Cc1ccccc1OCCNc1ccc(C(F)(F)F)cc1[N+](=O)[O-],i,i,i,i,i,nt,nt,nt
Cn1cccc1C(=O)NCc1ccc(S(N)(=O)=O)cc1,i,i,i,i,i,nt,nt,nt
NS(=O)(=O)c1ccc(CNC(=O)c2ccc3c(=O)n4c(nc3c2)CCC4)cc1,i,i,i,i,i,nt,nt,nt
SMILES,MrgX1 allo act,MrgX1 antag,MrgX1 agonist,RGS4 act,RGS4 block,RGS4 block valid,RGS4 uninduced,RGS4 inh ctr2
CCOC(=O)c1c(-c2ccc(C)o2)csc1NC(=O)CSc1nncs1,i,i,i,i,13*,11%*,i,i
CN1C/C(=C/c2ccncc2)C(=O)/C(=C/c2ccncc2)C1,i,i,i,i,21*,80%*,i,i
CC(C)(C)c1cccc(/C=N/O)c1O,i,i,i,i,11*,24%*,44%*,i
CC(=O)Oc1cccc(/C=c2\sc3nc(-c4ccco4)nn3c2=O)c1,i,i,i,i,i,nt,nt,nt
FC(F)(F)c1cnc(COc2cc(Cl)cc(Cl)c2)c(Cl)c1,i,i,i,i,i,nt,nt,nt
Cc1onc(-c2ccccc2)c1C(=O)N(Cc1ccccc1)C(C)C,i,i,i,i,i,nt,nt,nt
CC(NC(=O)c1ccco1)C(=O)NC(C)c1cc(F)c(Cl)cc1Cl (stereo not given),i,i,i,i,i,nt,nt,nt
O=C(CCN1CCN(c2ccc([N+](=O)[O-])cc2)CC1)c1ccc(Cl)cc1,i,i,i,i,i,nt,nt,nt
N#CC1=C(N)OC2=C(C(=O)CCC2)C12CCC1(CC2)OCCO1,i,i,i,i,i,nt,nt,nt
COc1ccc(NC(=O)/C(C#N)=C/c2ccc(Sc3nncn3C)c([N+](=O)[O-])c2)cc1,i,i,i,i,6.8*,18%*,i,i
O=C(O)C1CCC(Cn2c(SCc3cc(=O)n4ccccc4n3)nc3ccsc3c2=O)CC1 (stereo not given),i,i,i,i,i,nt,nt,nt
CC(=O)N1CC(C)Sc2ccc(S(=O)(=O)NCCc3ccc(C)cc3)cc21 (stereo not given),i,i,i,i,i,nt,nt,nt
CC(=O)c1c(C)oc2c1cc(NS(=O)(=O)c1ccc(C(=O)O)cc1)c1ccccc12,i,i,i,i,i,nt,i,i
CCCCNC(=O)C1CC(=O)N(CCc2ccc(C)cc2)C1 (stereo not given),i,i,i,i,i,nt,nt,nt
COc1ccc(Nc2nc(N3CCCCC3)nc(N3CCCCC3)n2)c(OC)c1,i,i,i,i,5.5*,9.0%*,i,i
